Most compounds without a hit are left out; they make up all but 3% or so of the library.
NPY-Y1 PAM-ag: potentiators or agonists of human neuropeptide Y receptor Y1. P25929. NPY-Y1 expressing cells, potentiator/agonist activation. activation, % at 3.6 µM. 220,000 tested, 0.37% active. AID 1304; in the data active = activation above about 33%, passing the limit was not always enough;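 also: cells stimulated with NPY at EC10 then isoproterenol at EC100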
Target sequence (P25929 whole entry, looked up): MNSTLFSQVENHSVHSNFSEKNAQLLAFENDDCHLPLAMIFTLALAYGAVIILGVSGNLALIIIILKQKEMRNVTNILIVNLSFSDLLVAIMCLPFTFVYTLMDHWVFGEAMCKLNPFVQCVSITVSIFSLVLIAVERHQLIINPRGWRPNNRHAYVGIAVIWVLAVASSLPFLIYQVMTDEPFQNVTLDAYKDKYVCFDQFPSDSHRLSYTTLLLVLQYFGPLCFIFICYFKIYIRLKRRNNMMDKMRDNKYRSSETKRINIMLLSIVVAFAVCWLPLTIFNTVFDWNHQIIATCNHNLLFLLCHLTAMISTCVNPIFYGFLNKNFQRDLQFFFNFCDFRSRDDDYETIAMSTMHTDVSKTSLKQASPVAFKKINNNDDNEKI
Wee1 stabilizer: human Wee1 degradation inhibition, primary screen. P30291. HeLa Luc-Wee1K328M stability, luciferase luminescence; 100% = proteasome inhibitor MG132 effect. reporter increase, % at 5 µM. 220,000 tested, 1.2% active;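 active = activation above the mean of all tested compounds plus 3 SD, set per screening run, cut at about 8.8% in these data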;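 also: cells exposed to compound for 20 h before luminescence read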
NPY2 pot ag: potentiates or activates human NPY-Y2 receptor; AID 1359; cells expressing NPY-Y2, potentiator/agonist read-out; 220,000 tested, 0.45% active; activation, % at 3.6 µM; P49146; in the data active = activation above about 27%;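 also: cells stimulated with NPY near EC25 plus isoproterenol at EC100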
Target sequence (P49146 whole entry, looked up): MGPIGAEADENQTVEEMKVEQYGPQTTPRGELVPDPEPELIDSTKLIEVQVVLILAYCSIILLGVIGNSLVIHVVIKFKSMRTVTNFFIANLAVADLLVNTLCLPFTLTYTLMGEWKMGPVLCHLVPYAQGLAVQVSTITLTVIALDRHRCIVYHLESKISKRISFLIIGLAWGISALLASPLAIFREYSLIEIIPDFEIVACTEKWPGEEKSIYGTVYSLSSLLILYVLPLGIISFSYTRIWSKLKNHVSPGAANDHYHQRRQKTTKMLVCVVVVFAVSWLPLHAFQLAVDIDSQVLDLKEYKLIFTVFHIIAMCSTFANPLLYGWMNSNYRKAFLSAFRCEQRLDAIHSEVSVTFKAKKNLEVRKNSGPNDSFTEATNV
Hsp70 act: transcriptional activators of Hsp70; activation, % at 10 µM; 200,000 tested, 0.04% active; HeLa Hsp70 promoter luciferase reporter, luminescence; scaled: vehicle 0, proteasome-inhibitor control 100%;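 active = activation above the mean across all tested compounds plus 3 SD, cutoff set per campaign, cut at about 5.5% in these data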
NPY-Y2 antag: antagonists of human neuropeptide Y receptor Y2 | P49146 | NPY-Y2 expressing cells, antagonist mode | inhibition, % at 2.7 µM | 140,000 tested, 0.99% active; in the data active = inhibition above about 17%
NPY-Y1 antag: antagonists of human neuropeptide Y receptor Y1; 200,000 tested, 1% active; P25929; HEK293-CNG Y1 cells, membrane potential fluorescence; NPY at EC95, then isoproterenol; inhibition, % at 3.6 µM;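 active = inhibition above the campaign mean inhibition of all tested compounds plus 3 SD, cut at about 20% in these data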
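Test system – HEK293 Y1/CNG channel cell line · Also added – NPY agonist 25 nM, then isoproterenol 1 µM plus Ro 20-1724 25 µM · Compound dosing – one concentration, 3.6 µM, in 0.4% DMSO · Schedule – compound incubation 1 h at room temperature, readout 45 min post-stimulation · Technique – fluorescence, membrane potential probe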
Wee1 degr conf: human Wee1 degradation inhibition, confirmation; shares compounds with Wee1 stabilizer; HeLa Luc-Wee1K328M degradation, luminescence; vehicle 0%, proteasome-blocked wells 100%; activation, % at 5 µM; 1,100 tested, 4% active; AID 1410; in the data active = activation above about 8.9%
Each line names hits and unclear results; the compound was inactive in the other large screens (follow-up assays come after a bar, where shown).

CCNS(=O)(=O)c1ccc(NS(=O)(=O)c2cc(C)ccc2C)cc1	Wee1 stabilizer 13 | Wee1 degr conf inactive
CC(/C=C/C(=O)c1ccc(C)cc1)=C\c1ccccc1	none
Cn1cc(CN2CCN(Cc3ccccc3)C(CCO)C2)c(-c2ccccc2)n1 (stereo not given)	none (no result: NPY-Y2 antag)
CCOC(=O)c1cnc2ccc(C(=O)OC)cc2c1NCc1ccco1	none
O=C(CSc1nc2nn(-c3ccccc3)c(=O)c-2c2n1CCCCC2)NCCCc1ccccc1	Wee1 stabilizer 18 (no result: NPY-Y2 antag) | Wee1 degr conf inactive
Cc1nn(C)c(C)c1NC(=O)c1ccccc1NC(=O)Nc1ccccc1	none (no result: Hsp70 act, NPY-Y2 antag, NPY-Y1 antag)
C/C(=N\NC(=O)c1ccc(N2CCCC2=O)cc1)c1ccncc1	Wee1 stabilizer 15 (no result: Hsp70 act, NPY-Y2 antag, NPY-Y1 antag) | Wee1 degr conf inactive
O=C(Nc1cccc(S(=O)(=O)N2CCCC2)c1)c1ccc2ccccc2n1	none (no result: NPY-Y2 antag)
Cn1ccnc1SCC(=O)Nc1nc2ccccc2s1	Wee1 stabilizer 14 (no result: NPY-Y2 antag) | Wee1 degr conf inactive
Cc1ccc(C(c2nnnn2C2CCCCC2)N2CCc3ccccc32)cc1 (stereo not given)	none
CCOC(=O)c1ccc(CSc2nnc(-c3ccncc3)n2N)cc1	none
C/C(=N\NC(=O)c1ccccc1)c1ccc(NC(=O)c2cccs2)cc1	Wee1 stabilizer 13 | Wee1 degr conf inactive
COc1ccc(NC(=O)CCN2C(=O)C3C4CCC(C4)C3C2=O)cc1 (stereo not given)	Wee1 stabilizer 12 | Wee1 degr conf inactive
COc1ccc(C2=NOC(Cn3c(Cc4ccc(Cl)cc4)nc4c3c(=O)n(C)c(=O)n4C)C2)cc1 (stereo not given)	none
Nc1ccccc1C(=O)N/N=C1/C2CN3CCN(C2)CC1(Cc1ccccc1)C3	Wee1 stabilizer 13 (no result: NPY-Y2 antag) | Wee1 degr conf inactive
CCc1nnc(NC(=O)CCc2c[nH]c3ccccc23)s1	Wee1 stabilizer 15 (no result: NPY-Y2 antag) | Wee1 degr conf inactive
COc1ccc(C(=O)NC(C(=O)NCCc2ccc3c(c2)OCCO3)C(C)C)cc1 (stereo not given)	none (no result: NPY-Y2 antag)
Cn1c(N)c(C(=O)COC(=O)/C=C/c2ccc(S(=O)(=O)N3CCOCC3)cc2)c(=O)n(C)c1=O	none (no result: Hsp70 act, NPY-Y2 antag, NPY-Y1 antag)
O=C(Nc1ccccc1CC[N+](=O)[O-])N1CCN(c2ccccc2)CC1	none (no result: NPY-Y2 antag)
Cc1c(O)ccc2c(O)c(NC(=O)c3ccc4c(c3)CCC(C)(C)O4)c(=O)oc12	Wee1 stabilizer 12 (no result: Hsp70 act, NPY-Y2 antag, NPY-Y1 antag) | Wee1 degr conf inactive
O=C(NCc1ccc2c(c1)OCO2)C1CCCN1S(=O)(=O)c1ccc(Cl)cc1 (stereo not given)	none (no result: NPY-Y2 antag)
Cc1cc(C)n(CC(=O)O)c(=O)c1[N+](=O)[O-]	none (no result: NPY-Y2 antag)
CCOc1ccc(CC(=O)NNC(=S)NCCc2ccccc2)cc1	none (no result: NPY-Y2 antag)
CCCCc1n[nH]c(=S)n1Cc1ccc(C)cc1	none (no result: NPY-Y2 antag)
Cc1nnc(SCC(=O)Nc2nsc(-c3ccc(C(C)(C)C)cc3)n2)s1	Wee1 stabilizer 18 | Wee1 degr conf inactive
COc1ccccc1N(C)S(=O)(=O)c1ccc(Cl)c(C(=O)NC2=NCCS2)c1	Wee1 stabilizer 12 (no result: NPY-Y2 antag) | Wee1 degr conf inactive
O=C(Nc1cccs1)Nc1ccc(Br)cc1F	Wee1 stabilizer 14 | Wee1 degr conf inactive
CCC(C)(C)NC(=O)C(C)OC(=O)c1nsc(Cl)c1Cl (stereo not given)	none
CC(=O)N1CCc2cc(N=NC3=C(O)CC(C)(C)CC3=O)ccc21	Wee1 stabilizer 17 (no result: NPY-Y2 antag) | Wee1 degr conf inactive
COc1ccc2c(c1)c(CC(=O)Nc1cc(C)ccc1C)c(C)n2C(=O)c1ccc(Cl)cc1	Wee1 stabilizer 14 | Wee1 degr conf inactive
COc1cccc(N2C(=O)[C@H]3C(C(=O)c4cnccn4)=NN[C@H]3C2=O)c1	Wee1 stabilizer 21 (no result: Hsp70 act, NPY-Y2 antag, NPY-Y1 antag) | Wee1 degr conf inactive
Nc1ccnn1Cc1ccc(Br)s1	none
O=C1NC(c2ccccc2)(C(F)(F)F)C(=O)N1Cc1cccnc1 (stereo not given)	none
O=C(CCCCn1c(=O)c2ccccc2n(Cc2ccccc2)c1=O)NC1CCN(Cc2ccccc2)CC1	Wee1 stabilizer 11 (no result: NPY-Y2 antag) | Wee1 degr conf inactive
CCN=C(NCC)SC1CC(=O)N(c2ccccc2)C1=O (stereo not given)	none
O=C(O)CSc1cccc[n+]1[O-]	none
Cc1ccc(OCC(=O)NNC(=O)C2CCN(c3nc(C)cc(C)n3)CC2)cc1	none
Cc1ccc(NCN2C(=O)c3ccccc3C2=O)c(C)c1	none
O=c1c2ccccc2nc(SCCN2CCOCC2)n1CCc1ccccc1	none (no result: NPY-Y2 antag)
Cc1cccn2c1nc(=S)n2C(=O)c1ccco1	Wee1 stabilizer 12 | Wee1 degr conf 10
Cn1c(CCc2ccc(N)cc2)nc2ccccc21	Wee1 stabilizer 18 (no result: NPY-Y2 antag) | Wee1 degr conf inactive
C=CCn1c(SCC(=O)Nc2cc(NC(C)=O)ccc2OC)nnc1-c1ccccn1	Wee1 stabilizer 12 | Wee1 degr conf inactive
CN(C)CCCNc1oc(-c2ccccc2)nc1C#N	Wee1 stabilizer 14 | Wee1 degr conf inactive
Cc1ccc(N(CC(=O)N/N=C/c2cc(C)n(-c3ccccc3C)c2C)S(C)(=O)=O)cc1	Wee1 stabilizer 12 | Wee1 degr conf inactive
Cc1cc2ncn(C(=O)c3c(-c4c(Cl)cccc4Cl)noc3C)c2cc1C	none
COc1ccc(C(c2nnnn2C2CCCC2)N2CCC(C)CC2)c(OC)c1 (stereo not given)	Wee1 stabilizer 41 | Wee1 degr conf inactive
O=C(c1cc2sccc2n1Cc1ccccc1)N1CCCc2ccccc21	none
CCOc1ccc(N2C(=O)CC(Sc3nnnn3-c3ccccc3)C2=O)cc1 (stereo not given)	Wee1 stabilizer 14 (no result: NPY-Y2 antag) | Wee1 degr conf inactive
CCC(C(=O)Nc1nccs1)c1ccccc1 (stereo not given)	Wee1 stabilizer 17 | Wee1 degr conf inactive
CCN=C(NCC)SC1CC(=O)N(c2ccc(OCC)cc2)C1=O (stereo not given)	Wee1 stabilizer 16 (no result: NPY-Y2 antag) | Wee1 degr conf inactive
CCC(=O)Nc1ccc(-c2nc3ccccc3c(=O)o2)cc1	Wee1 stabilizer 13 (no result: NPY-Y2 antag) | Wee1 degr conf inactive
Cn1c(CNc2ccc(Cl)cc2)nc2ccccc21	Wee1 stabilizer 13 | Wee1 degr conf inactive
Cc1ncoc1C(=O)Nc1ncc([N+](=O)[O-])s1	Wee1 stabilizer 14 (no result: NPY-Y2 antag) | Wee1 degr conf inactive
O=c1[nH]ncc(N2CCCCCC2)c1Cl	none (no result: NPY-Y2 antag)
Cc1ccc(N(CC(O)CN2C(=O)NC(C)(C)C2=O)S(=O)(=O)c2ccc(C)cc2)cc1 (stereo not given)	Wee1 stabilizer 13 (no result: Hsp70 act, NPY-Y2 antag, NPY-Y1 antag) | Wee1 degr conf inactive
CN1CCN(C(=O)c2cc3sc4ccccc4c3s2)CC1	Wee1 stabilizer 14 (no result: Hsp70 act, NPY-Y2 antag, NPY-Y1 antag) | Wee1 degr conf inactive
CCOC(=O)C1CCN(S(=O)(=O)c2ccc(NC(C)=O)c(Cl)c2)CC1	Wee1 stabilizer 11 (no result: Hsp70 act, NPY-Y2 antag, NPY-Y1 antag) | Wee1 degr conf inactive
C/C(CC(=O)Nc1cc(Cl)ccc1Cl)=N\NC(=O)c1ccccc1Br	none (no result: NPY-Y2 antag)
Cc1cc(-n2nnc3ccccc32)nc2ccccc12	Wee1 stabilizer 13 | Wee1 degr conf inactive
